In ChEMBL document CHEMBL1122426, “Radioiodine-labeled N,N-dimethyl-N'-(2-hydroxy-3-alkyl-5-iodobenzyl)-1,3-propanediamines for brain perfusion imaging” (J Med Chem, 1983):

Assays:
Rattus norvegicus [1] = organism: Rattus norvegicus; assay: Effect of specific activity of compound on biodistribution in rats liver 1 hr after injection at the dose of 6.25 mg value expressed in average % dose per organ; value may range from 16.5 to 17.2; type: ADME, organism-based; settings: in vivo
Method in brief: (§1)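 Rats received an intravenous injection of the I-125 labeled diamine with added unlabeled carrier (6.25, 2.5, 0.25 or 0.025 mg per dose). At 1 h, organs were counted. Percent dose per organ came from comparing tissue radioactivity with diluted aliquots of the injected dose. Values are the average and range of 3 rats. Brain/blood ratio was taken from % dose per gram, calculated using mean organ weights (brain 1.65 g; blood 18 g).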

Rattus norvegicus [2] = organism: Rattus norvegicus; assay: Effect of specific activity of compound on biodistribution in rats brain to blood ratio 1 hr after injection at the dose of 2.5 mg value expressed in % dose per gram ratio; type: ADME, organism-based; method in brief: as §1
[3] = Biodistribution of […] in a monkey thyroid. 1 hr after intravenous injection. the value expressed in %dose/gram; type: ADME, organism-based, Thyroid gland; settings: simiiformes, in vivo
Method in brief: (§2)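 Monkey sedated with ketamine and anesthetized with nembutal, then given ~100 μCi [125I] label (~7 mCi/mg) intravenously. Killed 1 h later by nembutal overdose. Organs dissected, weighed and counted. % dose per organ found against diluted injected-dose aliquots; % dose per gram also reported; brain/blood from per-gram values. Single animal.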

[4] = Biodistribution of [125I]- compound in a monkey heart. 1 hr after intravenous injection. the value expressed in %dose/gram; settings: simiiformes, in vivo
[5] = Biodistribution of […] compound in a monkey bone. 1 hr after intravenous injection. the value expressed in %dose/organ; type: ADME, organism-based, Bone element; settings: simiiformes, in vivo; method in brief: as §2
Rattus norvegicus [6] = assay: Biodistribution of I-125 labeled compound in rat brain, 2 min after intravenous injection. value expressed in average % dose per organ; value may range from 1.71 to 1.95; type: ADME, organism-based; settings: in vivo
Rattus norvegicus [7] = assay: Biodistribution of I-125 labeled compound in rat brain, 1 hr after intravenous injection. value expressed in average % dose per organ; value may range from 1.71 to 2.54; type: ADME, organism-based; settings: in vivo
[8] = Biodistribution of [125I]- compound in a monkey blood. 1 hr after intravenous injection. the value expressed in %dose/gram; settings: simiiformes, in vivo
[9] = The protein binding ability of compound was expressed in Percent free; type: ADME; settings: read-out: % free
Method in brief: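 Binding to pooled human serum was measured by equilibrium dialysis. 0.4 mL serum and 0.4 mL 0.15 M phosphate buffer, pH 7.4, were separated by a membrane, and 0.025 μCi radiolabeled diamine was added on the buffer side. Cells were rotated at 37 °C for 18 h, and aliquots from both sides were weighed and counted. % free = buffer/serum radioactivity concentration ratio × 100. The membrane was also counted.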

Rattus norvegicus [10] = assay: Biodistribution of I-125 labeled compound in rat blood, 2 min after intravenous injection. value expressed in average % dose per organ; value may range from 2.42 to 2.84; type: ADME, organism-based; settings: in vivo
[11] = Biodistribution of [125I]- compound in a monkey lungs.1h after intravenous injection. the value expressed in%dose/organ; settings: simiiformes, in vivo
Rattus norvegicus [12] = organism: Rattus norvegicus; assay: Effect of specific activity of compound on biodistribution in rats brain 1 hr after injection at the dose of 6.25 mg value expressed in average % dose per organ; value may range from 1.95 to 2.70; type: ADME, organism-based; settings: in vivo; method in brief: as §1
Rattus norvegicus [13] = organism: Rattus norvegicus; assay: Effect of specific activity of compound on biodistribution in rats thyroid 1 hr after injection at the dose of 2.5 mg value expressed in average % dose per organ; value may range from 0.12 to 0.14; type: ADME, organism-based, Thyroid gland; settings: in vivo; method in brief: as §1
Rattus norvegicus [14] = organism: Rattus norvegicus; assay: Distribution coefficient at pH 7.4 in rat; type: ADME, organism-based
Method in brief: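 Octanol/buffer partition: I-125 labeled diamine mixed with 3 g each of 1-octanol and 0.1 M phosphate buffer at pH 7.0 or 7.4, vortexed 3× 1 min, centrifuged 5 min. Two 0.5 g samples of each layer counted. Value is cpm/g octanol over cpm/g buffer, usually repeated three times.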

Rattus norvegicus [15] = organism: Rattus norvegicus; assay: Effect of specific activity of compound on biodistribution in rats brain to blood ratio 1 hr after injection at the dose of 6.25 mg value expressed in % dose per gram ratio; type: ADME, organism-based; method in brief: as §1
Rattus norvegicus [16] = organism: Rattus norvegicus; assay: Effect of specific activity of compound on biodistribution in rats lungs 1 hr after injection at the dose of 0.25 mg value expressed in average % dose per organ; value may range from 12.0 to 20.3; type: ADME, organism-based, Lung; settings: in vivo; method in brief: as §1
[17] = Biodistribution of [125I]- compound in a monkey muscle. 1 hr after intravenous injection. the value expressed in%dose/organ; settings: simiiformes, in vivo
Rattus norvegicus [18] = organism: Rattus norvegicus; assay: Effect of specific activity of compound on biodistribution in rats brain to blood ratio 1 hr after injection at the dose of 0.25 mg value expressed in % dose per gram ratio; type: ADME, organism-based; method in brief: as §1
Rattus norvegicus [19] = assay: Biodistribution of I-125 labeled compound in rat muscle, 2 min after intravenous injection value expressed in average % dose per organ; value may range from 5.84 to 12.8; type: ADME, organism-based, Muscle tissue; settings: in vivo
Rattus norvegicus [20] = assay: Biodistribution of I-125 labeled compound in rat lungs, 2 min after intravenous injection. value expressed in average % dose per organ; value may range from 15.7 to 18.7; type: ADME, organism-based, Lung; settings: in vivo
Rattus norvegicus [21] = organism: Rattus norvegicus; assay: Effect of specific activity of compound on biodistribution in rats thyroid 1 hr after injection at the dose of 6.25 mg value expressed in average % dose per organ; value may range from 0.09 to 0.11; type: ADME, organism-based, Thyroid gland; settings: in vivo; method in brief: as §1
Rattus norvegicus [22] = assay: Biodistribution of I-125 labeled compound in rat heart, 1 hr after intravenous injection. value expressed in average % dose per organ; value may range from 0.97 to 1.26; type: ADME, organism-based; settings: in vivo
[23] = Biodistribution of [125I]- compound in a monkey muscle. 1 hr after intravenous injection. the value expressed in %dose/gram; settings: simiiformes, in vivo
[24] = Biodistribution of […] compound in a monkey heart. 1 hr after intravenous injection. the value expressed in%dose/organ; type: ADME, organism-based; settings: simiiformes, in vivo; method in brief: as §2
Rattus norvegicus [25] = organism: Rattus norvegicus; assay: Effect of specific activity of compound on biodistribution in rats brain 1 hr after injection at the dose of 0.25 mg value expressed in average % dose per organ; value may range from 1.76 to 1.97; type: ADME, organism-based; settings: in vivo; method in brief: as §1
Rattus norvegicus [26] = organism: Rattus norvegicus; assay: Effect of specific activity of compound on biodistribution in rats blood 1 hr after injection at the dose of 0.25 mg value expressed in average % dose per organ; value may range from 0.83 to 0.92; type: ADME, organism-based; settings: in vivo
[27] = Biodistribution of [125I]- compound in a monkey brain to blood ratio 1 hr after intravenous injection. the value expressed in %dose/gram; settings: simiiformes, in vivo
Rattus norvegicus [28] = organism: Rattus norvegicus; assay: Effect of specific activity of compound on biodistribution in rats lungs 1 hr after injection at the dose of 6.25 mg value expressed in average % dose per organ; value may range from 2.70 to 7.70; type: ADME, organism-based, Lung; settings: in vivo; method in brief: as §1
[29] = Biodistribution of [125I]- compound in a monkey spleen. 1 hr after intravenous injection. the value expressed in%dose/organ; settings: simiiformes, in vivo
[30] = Biodistribution of [125I]- compound in a monkey liver. 1 hr after intravenous injection. the value expressed in %dose/organ; settings: simiiformes, in vivo
Rattus norvegicus [31] = organism: Rattus norvegicus; assay: Effect of specific activity of compound on biodistribution in rats muscle after injection at the dose of 0.025 mg value expressed in average % dose per organ; value may range from 11.6 to 12.9; type: ADME, organism-based, Muscle tissue; settings: in vivo; method in brief: as §1

Cc1cc(I)cc(CNCCCN(C)C)c1O
Average dose per organ (Rattus norvegicus [1]): 16.7%
Ratio (Rattus norvegicus [2]): 37.3%
Dose/g [3]: 0.039%
Dose/g [4]: 0.218%
Dose per organ [5]: 1.53%
Average dose per organ (Rattus norvegicus [6]): 1.8%
Average dose per organ (Rattus norvegicus [7]): 2.02%
Dose/g [8]: 0.002%
fraction unbound [9]: 0.483
Average dose per organ (Rattus norvegicus [10]): 2.63%
Dose per organ [11]: 33%
Average dose per organ (Rattus norvegicus [12]): 2.38%
Average dose per organ (Rattus norvegicus [13]): 0.13%
Distribution coefficient (Rattus norvegicus [14]): 11.6
Ratio (Rattus norvegicus [15]): 43%
Average dose per organ (Rattus norvegicus [16]): 15.2%
Dose per organ [17]: 17.3%
Ratio (Rattus norvegicus [18]): 22.8%
Average dose per organ (Rattus norvegicus [19]): 9.24%
Average dose per organ (Rattus norvegicus [20]): 16.9%
Average dose per organ (Rattus norvegicus [21]): 0.1%
Average dose per organ (Rattus norvegicus [22]): 1.11%
Dose/g [23]: 0.00491%
Dose per organ [24]: 5.39%
Average dose per organ (Rattus norvegicus [25]): 1.84%
Average dose per organ (Rattus norvegicus [26]): 0.88%
Ratio [27]: 17.5
Average dose per organ (Rattus norvegicus [28]): 4.5%
Dose per organ [29]: 2.39%
Dose per organ [30]: 19.7%
Average dose per organ (Rattus norvegicus [31]): 12.2%
